pEC50: −log10 of the molar value.
What was measured:
[1] = molecular target: T1, Peroxisome proliferator-activated receptor gamma (Mus musculus, UniProt P37238); assay: Agonist activity at PPAR gamma in mouse 3T3L1 cells assessed as increase in insulin receptor by IRBA; type: functional, cell-based, 3T3-L1
T1 sequence (P37238 whole entry): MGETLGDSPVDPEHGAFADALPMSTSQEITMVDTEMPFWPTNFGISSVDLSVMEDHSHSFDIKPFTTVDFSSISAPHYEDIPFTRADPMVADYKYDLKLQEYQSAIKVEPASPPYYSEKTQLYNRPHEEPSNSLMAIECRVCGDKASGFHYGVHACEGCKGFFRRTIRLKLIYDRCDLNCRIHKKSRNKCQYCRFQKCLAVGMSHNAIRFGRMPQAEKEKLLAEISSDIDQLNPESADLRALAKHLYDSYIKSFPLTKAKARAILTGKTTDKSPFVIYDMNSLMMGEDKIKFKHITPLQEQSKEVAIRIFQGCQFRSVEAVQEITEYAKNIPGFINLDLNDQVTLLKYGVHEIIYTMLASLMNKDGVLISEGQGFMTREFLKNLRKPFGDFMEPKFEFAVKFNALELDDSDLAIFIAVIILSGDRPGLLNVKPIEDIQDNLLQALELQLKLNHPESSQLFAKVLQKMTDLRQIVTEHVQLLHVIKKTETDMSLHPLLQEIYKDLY

[2] = molecular target: T2, Peroxisome proliferator-activated receptor delta (Homo sapiens, UniProt Q03181); assay: Agonist activity at human PPAR delta by FRET assay; type: functional
T2 sequence (Q03181 whole entry): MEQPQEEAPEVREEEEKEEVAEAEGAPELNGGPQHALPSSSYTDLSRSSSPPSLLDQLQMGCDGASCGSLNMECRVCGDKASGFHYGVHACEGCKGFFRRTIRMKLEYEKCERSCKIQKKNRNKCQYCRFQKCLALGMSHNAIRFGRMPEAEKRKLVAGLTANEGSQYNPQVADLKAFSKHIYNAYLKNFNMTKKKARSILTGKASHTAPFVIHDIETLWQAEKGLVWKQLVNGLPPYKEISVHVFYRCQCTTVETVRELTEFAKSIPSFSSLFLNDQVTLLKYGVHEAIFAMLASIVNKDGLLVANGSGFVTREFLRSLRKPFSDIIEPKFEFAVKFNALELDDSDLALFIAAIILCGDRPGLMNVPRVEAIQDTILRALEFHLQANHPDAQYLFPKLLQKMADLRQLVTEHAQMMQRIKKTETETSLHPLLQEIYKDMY

[3] = molecular target: T3, Peroxisome proliferator-activated receptor alpha (Homo sapiens, UniProt Q07869); assay: Agonist activity at human PPAR alpha by FRET assay; type: functional
T3 sequence (Q07869 whole entry): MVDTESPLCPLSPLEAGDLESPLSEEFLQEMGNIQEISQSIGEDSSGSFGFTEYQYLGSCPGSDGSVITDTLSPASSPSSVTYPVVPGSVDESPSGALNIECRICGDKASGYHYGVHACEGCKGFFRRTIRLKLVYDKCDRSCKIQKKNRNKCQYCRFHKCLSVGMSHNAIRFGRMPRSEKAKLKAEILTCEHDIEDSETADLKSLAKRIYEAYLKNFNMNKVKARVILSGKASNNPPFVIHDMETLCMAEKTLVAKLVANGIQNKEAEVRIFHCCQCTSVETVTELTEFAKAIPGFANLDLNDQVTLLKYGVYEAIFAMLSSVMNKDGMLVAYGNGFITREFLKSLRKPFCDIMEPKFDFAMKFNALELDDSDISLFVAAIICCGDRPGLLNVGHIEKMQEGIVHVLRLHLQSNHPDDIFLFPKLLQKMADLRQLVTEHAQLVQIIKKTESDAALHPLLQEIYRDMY
In short: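 Human PPARα ligand binding domain (GST-tagged) association with biotin-labeled co-activator CBP; Eu-labeled anti-GST antibody and streptavidin-APC; incubated 2 h at rt in buffer with or without compound; fluorescence read at 615 or 655 nm emission, 340 nm excitation.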

pEC50 [1] | pEC50 [2] | pEC50 [3] | Compound
6.51 | 6.66 | 5.00 | Cc1nc(-c2ccc(OCCCOc3ccc4c(c3)CC[C@H]4CC(=O)O)cc2)sc1C(=O)O
5.82 | 8.62 | < 5.00 | CCCc1ccccc1OCCCOc1ccc2c(c1)CC[C@H]2CC(=O)O
6.06 | 8.36 | 5.89 | CCc1csc(-c2ccc(OCCCOc3ccc4c(c3)CC[C@H]4CC(=O)O)cc2)n1
6.62 | 7.34 | 5.77 | CCCc1cc(-c2nc(C)c(C(=O)O)s2)ccc1OCCCOc1ccc2c(c1)CC[C@H]2CC(=O)O
7.35 | 8.64 | 7.33 | CCCc1cc(-c2nc(OC(C)C)cs2)ccc1OCCCOc1ccc2c(c1)CC[C@H]2CC(=O)O
5.16 | 6.54 | < 5.00 | Cc1c(OCCCOc2ccc3c(c2)CC[C@H]3CC(=O)O)ccc2[nH]ccc12
6.04 | 8.47 | 5.87 | CCOc1csc(-c2ccc(OCCCOc3ccc4c(c3)CC[C@H]4CC(=O)O)c(OC)c2)n1
7.32 | 8.80 | 6.95 | CCCc1cc(-c2nccs2)ccc1OCCCOc1ccc2c(c1)CC[C@H]2CC(=O)O
5.48 | 7.74 | < 5.00 | C=CCc1c(OCCCOc2ccc3c(c2)CC[C@H]3CC(=O)O)ccc2[nH]ccc12
7.48 | 8.40 | 7.08 | COc1cc(-c2nc(C)c(C)s2)ccc1OCCCOc1ccc2c(c1)CC[C@H]2CC(=O)O
6.55 | 8.54 | 5.90 | Cc1nc(-c2ccc(OCCCOc3ccc4c(c3)CC[C@H]4CC(=O)O)cc2)sc1C
6.32 | 8.16 | 5.60 | CC(=O)c1sc(-c2ccc(OCCCOc3ccc4c(c3)CC[C@H]4CC(=O)O)cc2)nc1C
6.52 | 8.89 | 5.24 | COc1csc(-c2ccc(OCCCOc3ccc4c(c3)CC[C@H]4CC(=O)O)cc2)n1
< 5.00 | 6.08 | < 5.00 | O=C(O)C[C@@H]1CCc2cc(OCCCOc3ccc4cnoc4c3)ccc21
6.03 | 8.18 | < 5.00 | CCOc1ccc(OCCCOc2ccc3c(c2)CC[C@H]3CC(=O)O)cc1
6.54 | 8.09 | < 5.00 | Cc1noc2c(C)c(OCCCOc3ccc4c(c3)CC[C@H]4CC(=O)O)ccc12
7.31 | 8.47 | 6.25 | COc1cc(-c2nc(C)c(C(C)=O)s2)ccc1OCCCOc1ccc2c(c1)CC[C@H]2CC(=O)O
7.35 | 7.96 | 6.83 | CCCc1cc(-c2nc(CC)cs2)ccc1OCCCOc1ccc2c(c1)CC[C@H]2CC(=O)O

pEC50 [1] | pEC50 [2] | pEC50 [3] | Compound
7.74 | 7.96 | 7.06 | CCCc1cc(-c2nc(C(C)(C)C)cs2)ccc1OCCCOc1ccc2c(c1)CC[C@H]2CC(=O)O
6.12 | 8.92 | 7.00 | CCOc1csc(-c2ccc(OCCCOc3ccc4c(c3)CC[C@H]4CC(=O)O)cc2)n1
6.02 | 8.57 | 6.57 | COc1cc(-c2nc(C)cs2)ccc1OCCCOc1ccc2c(c1)CC[C@H]2CC(=O)O
5.44 | 7.17 | < 5.00 | Cc1cc2cc(OCCCOc3ccc4c(c3)CC[C@H]4CC(=O)O)ccc2[nH]1
6.01 | 7.96 | 5.14 | O=C(O)C[C@@H]1CCc2cc(OCCCOc3ccc(-c4cncnc4)cc3)ccc21
7.57 | 8.34 | 5.61 | CCCc1cc(-c2nc(CC(=O)O)cs2)ccc1OCCCOc1ccc2c(c1)CC[C@H]2CC(=O)O
5.78 | 8.57 | 6.15 | CCc1ccc(OCCCOc2ccc3c(c2)CC[C@H]3CC(=O)O)c(OC)c1
6.05 | 7.92 | 5.19 | CCCc1cc(-c2nc(CO)c(C(=O)O)s2)ccc1OCCCOc1ccc2c(c1)CC[C@H]2CC(=O)O
6.00 | 7.55 | 5.00 | COc1cc(-c2nc(C)c(C(=O)O)s2)ccc1OCCCOc1ccc2c(c1)CC[C@H]2CC(=O)O
6.15 | 7.85 | 5.12 | COc1cc(C#N)ccc1OCCCOc1ccc2c(c1)CC[C@H]2CC(=O)O
6.44 | 8.27 | 6.28 | CCOc1nc(-c2ccc(OCCCOc3ccc4c(c3)CC[C@H]4CC(=O)O)c(OC)c2)sc1CC
5.52 | 8.17 | < 5.00 | COc1ccc(OCCCOc2ccc3c(c2)CC[C@H]3CC(=O)O)cc1
7.77 | 7.74 | 6.76 | CCCc1cc(-c2nc(C)c(C(C)=O)s2)ccc1OCCCOc1ccc2c(c1)CC[C@H]2CC(=O)O
< 5.00 | 7.54 | < 5.00 | CCCc1c(OCCCOc2ccc3c(c2)CC[C@H]3CC(=O)O)ccc2c1ccn2C
7.16 | 8.52 | 6.12 | COc1csc(-c2ccc(OCCCOc3ccc4c(c3)CC[C@H]4CC(=O)O)c(OC)c2)n1
5.78 | 8.12 | < 5.00 | COc1cc(C)ccc1OCCCOc1ccc2c(c1)CC[C@H]2CC(=O)O
5.99 | 7.40 | 5.17 | Cn1ccc2cc(OCCCOc3ccc4c(c3)CC[C@H]4CC(=O)O)ccc21
5.25 | 8.38 | 5.79 | O=C(O)C[C@@H]1CCc2cc(OCCCOc3ccc(C(F)(F)F)cc3)ccc21

Compound | pEC50 [1] | pEC50 [2] | pEC50 [3]
O=C(O)C[C@@H]1CCc2cc(OCCCOc3ccc(-c4cccnc4)cc3)ccc21 | 6.26 | 8.64 | 5.77
O=C(O)C[C@@H]1CCc2cc(OCCCOc3ccc4ncoc4c3)ccc21 | < 5.00 | 6.89 | < 5.00
CCCc1cc(-c2nc3c(s2)CCC3)ccc1OCCCOc1ccc2c(c1)CC[C@H]2CC(=O)O | 7.03 | 8.46 | 6.48
CCCc1c(OCCCOc2ccc3c(c2)CC[C@H]3CC(=O)O)ccc2[nH]ccc12 | 6.34 | 8.21 | < 5.00
O=C(O)C[C@@H]1CCc2cc(OCCCOc3ccc(-c4nc5c(s4)CCC5)cc3)ccc21 | 5.92 | 8.89 | 6.95
COc1ccncc1-c1ccc(OCCCOc2ccc3c(c2)CC[C@H]3CC(=O)O)cc1 | 6.31 | 7.37 | < 5.00
O=C(O)C[C@@H]1CCc2cc(OCCCOc3ccc(-c4ccc(C(F)(F)F)cn4)cc3)ccc21 | 5.74 | 9.02 | 5.54
COc1cc(-c2nc3c(s2)CCCC3)ccc1OCCCOc1ccc2c(c1)CC[C@H]2CC(=O)O | 7.08 | 8.48 | 7.36
Cc1coc2cc(OCCCOc3ccc4c(c3)CC[C@H]4CC(=O)O)ccc12 | 5.71 | 8.10 | < 5.00
CCCc1cc(-c2nc(C)c(C(=O)N(C)C)s2)ccc1OCCCOc1ccc2c(c1)CC[C@H]2CC(=O)O | 7.77 | 8.36 | 6.85
CCCc1c(OCCCOc2ccc3c(c2)CC[C@H]3CC(=O)O)ccc2c(C)noc12 | 6.76 | 8.68 | < 5.00
Cc1cccc(-c2ccc(OCCCOc3ccc4c(c3)CC[C@H]4CC(=O)O)cc2)n1 | 6.26 | 8.66 | 5.28
COc1cc(-c2nc3c(s2)CCCO3)ccc1OCCCOc1ccc2c(c1)CC[C@H]2CC(=O)O | 6.74 | 8.89 | 6.48
COc1ncc(-c2ccc(OCCCOc3ccc4c(c3)CC[C@H]4CC(=O)O)cc2)c(OC)n1 | 6.52 | 8.25 | < 5.00

— ChEMBL document CHEMBL1142242, “Indanylacetic acid derivatives carrying 4-thiazolyl-phenoxy tail groups, a new class of potent PPAR alpha/gamma/delta pan agonists: synthesis, structure-activity relationship, and in vivo efficacy” (J Med Chem, 2007)
